# Source: PubChem BioAssay
# In the library only some 2.5% were active in any assay of this set; here they are far more common.
# SIRT5 block – sirtuin-5 (human) deacylase inhibition; Q9NXA8; Purified SirT5, succinyl-peptide AMC, trypsin-coupled fluorescence; inhibition, % at 15 µM; 1.1% of 330,000 active; AID 652115; in the data active = inhibition above about 15%; inconclusive = no clear call, values can overlap the other calls
# E-sel inducer – induces E-selectin expression in human endothelial cells; P16581; HUVEC E-selectin immunofluorescence imaging; normalized: neutral wells 0, TNF-alpha wells 100; 0.37% of 260,000 active; activation, % at 7.58 µM;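 active = mean E-selectin-positive cell signal at least 10% of the positive control, reached in at least 60% of replicates, without over 20% cell loss; inconclusive = no rule given, readout overlaps actives, possibly toxicity-flagged; inactive = the rest, including those meeting only one limit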
# Target sequence (P16581 whole entry, looked up): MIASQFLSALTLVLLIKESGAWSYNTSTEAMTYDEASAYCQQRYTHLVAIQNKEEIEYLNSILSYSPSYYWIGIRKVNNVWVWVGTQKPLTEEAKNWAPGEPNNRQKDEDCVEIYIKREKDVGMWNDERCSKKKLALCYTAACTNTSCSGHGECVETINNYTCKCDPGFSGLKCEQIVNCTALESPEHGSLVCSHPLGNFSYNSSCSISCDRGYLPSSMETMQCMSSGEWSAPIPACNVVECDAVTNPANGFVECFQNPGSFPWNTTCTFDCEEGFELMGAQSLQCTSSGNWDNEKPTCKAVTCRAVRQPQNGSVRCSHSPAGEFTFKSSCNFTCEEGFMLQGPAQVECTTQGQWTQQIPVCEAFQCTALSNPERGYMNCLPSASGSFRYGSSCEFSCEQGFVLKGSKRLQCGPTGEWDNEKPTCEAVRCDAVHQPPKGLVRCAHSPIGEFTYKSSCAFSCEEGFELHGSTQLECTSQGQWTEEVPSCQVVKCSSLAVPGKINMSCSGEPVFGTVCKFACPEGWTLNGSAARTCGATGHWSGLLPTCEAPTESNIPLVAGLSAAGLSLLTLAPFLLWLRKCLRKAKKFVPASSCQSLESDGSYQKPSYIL
#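 material = human umbilical vein endothelial cells (HUVEC), E-selectin induction | quantity = 3,000 cells/well | medium = EGM-2 growth medium on 0.1% gelatin-coated wells | technique = immunofluorescence imaging | read-out basis = % PE-positive cells | control set = TNF-alpha positive control, DMSO neutral control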
# DENV2 CPE – DENV2-induced cell death inhibition; 1.7% of 350,000 active; DENV2-infected cells, cytopathic effect rescue, plate reader; AID 651640; CPE inhibition, % at 9.99 µM; in the data active = CPE inhibition above about 20%, passing the limit was not always enough; inconclusive = no clear call, values can overlap the other calls; tested in BHK-21 cells
# PglD DTNB – inhibitors of Campylobacter jejuni PglD acetyltransferase. AID 602405. 0.098% of 360,000 active. inhibition, % at 12.5 µM. purified PglD enzyme, DTNB colorimetric CoA detection; in the data active = inhibition above about 16%, passing the limit was not always enough; inconclusive = no clear call, values can overlap the other calls
# ERAP1 inh – ERAP1 (human) enzyme inhibition | recombinant ERAP1, Leu-AMC fluorescence, 60 min | inhibition, % at 10.7 µM | 0.15% of 340,000 active | AID 652197;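 active = mean replicate inhibition of at least 30%, or all replicates individually reaching that 30% level; inactive = mean below 30% and not every replicate reaching it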
# Hits are given with their value; i = inactive; ? = inconclusive; nt = not tested or not shown; ! = a repeat was not active.
SMILES,SIRT5 block,E-sel inducer,DENV2 CPE,PglD DTNB,ERAP1 inh
CCCC(=O)Nc1ccc2c(c1)C(=O)N(C)[C@@H]1CC[C@H](CC(=O)NC3CCCC3)O[C@@H]1CO2,i,i,i,i,i
C[C@@H]1CCCCO[C@H](CN(C)C(=O)Nc2cccc3ccccc23)[C@@H](C)CN([C@H](C)CO)C(=O)c2cc(N(C)C)ccc2O1,27!,i,i,i,i
O=C(O)C1=C[C@@H](C2CCCC2)C[C@@H](OCCCCO)O1,i,nt,i,i,i
Cc1ccc(S(=O)(=O)Nc2ccc3c(c2)CC(=O)N([C@H](C)CO)C[C@H](C)[C@@H](CN(C)CC2CCCCC2)O3)cc1,19,i,i,i,i
CCOC(=O)c1nc2sc3c(c2c(=O)n1C(C)C(=O)OCC)CCCC3 (stereo not drawn),i,i,i,i,i
CCSc1ncc(Cl)c(C(=O)Nc2ccccc2C)n1,33,i,i,i,i
CN1C(=O)c2cc(NC(=O)c3ccno3)ccc2OC[C@H]2O[C@@H](CC(=O)NC3Cc4ccccc4C3)CC[C@@H]21,i,i,53,i,i
Cc1ccc(C(=O)NC2CCCc3c2cnn3-c2ccc(F)cc2F)cn1 (stereo not drawn),20.3,i,i,i,i
C/C=C/c1ccc([C@H]2[C@@H](CO)N(CC3CCCCC3)[C@@H]2CNC(C)C)cc1,19,i,i,nt,i
CO[C@H]1CN(C)C(=O)c2cc(NC(=O)Nc3ccccc3Cl)ccc2OC[C@H](C)NC[C@@H]1C,i,i,i,i,i
O=S(=O)(c1ccc(OCC(O)CN2CCCC2)cc1)N1CCOCC1 (stereo not drawn),nt,nt,nt,i,nt
CO[C@H]1CN(C)C(=O)c2cc(C#N)ccc2OCC[C@H]2CC[C@@H](OC)[C@H](CN(C)C(=O)[C@@H]1C)O2,i,i,i,i,i
COc1ccc(OC(=O)N(C)C[C@H]2OCc3cn(nn3)CCCC(=O)N([C@H](C)CO)C[C@@H]2C)cc1,i,i,43!,i,i
C[C@@H]1CCCCO[C@@H](CN(C)C(=O)C2CCCCC2)[C@H](C)CN([C@H](C)CO)C(=O)c2cc(NC(=O)Nc3cccc4ccccc34)ccc2O1,i,i,23,i,i
CC(C)OC(=O)CSc1nc(-c2ccc(F)cc2)cc(C(F)(F)F)n1,nt,nt,nt,i,nt
CCC[C@@H](CN1CCC[C@H]1CN1C(N)=NC[C@H]1CC(C)C)N1C[C@@H](Cc2ccccc2)N(CCc2ccc(Cl)c(Cl)c2)C1=N,i,i,55.2,i,i
Cc1ccc(S(=O)(=O)Nc2ccc3c(c2)CC(=O)N([C@@H](C)CO)C[C@H](C)[C@H](CN(C)CC2CCCCC2)O3)cc1,16,i,i,i,i
COc1ccccc1-c1ccc2c(c1)O[C@@H](CN(C)C)[C@@H](C)CN([C@H](C)CO)S2(=O)=O,i,i,i,i,i
O=C(CN(CC1CCCO1)C(=O)CNS(=O)(=O)c1ccccc1)NCc1ccc(F)cc1 (stereo not drawn),i,26,i,i,i
CSc1ncccc1C(=O)NC1CCCc2c1cnn2-c1ccc(C)c(C)c1 (stereo not drawn),i,nt,i,i,i
O=C(NCc1n[nH]c(=S)n1-c1ccc(F)cc1)c1ccc(S(=O)(=O)N2CCCC2)cc1,nt,nt,nt,i,nt
CCc1nnc(NC(=O)c2cc(S(=O)(=O)N3CCOCC3)ccc2N2CCCCC2)s1,i,i,i,i,56
CCOC1=NC(C(=O)O)c2ccccc2/C(=C(/C)Cl)N1 (stereo not drawn),nt,nt,nt,i,nt
CN(C)C(=O)c1nc2ccc(Cl)cn2c1CN1CCCC(OCc2cccnc2)C1 (stereo not drawn),i,i,i,i,i
O=C(C1CCC1)N1CC2(C1)[C@H](c1ccccc1)[C@@H](CO)N2C(=O)c1cccnc1,i,i,i,nt,i
SMILES,SIRT5 block,E-sel inducer,DENV2 CPE,PglD DTNB,ERAP1 inh
Cc1ccc(C)c(OC(=O)C2CSC3(C)CCC(=O)N23)c1C (stereo not drawn),i,nt,i,i,i
C[C@@H]1CN([C@H](C)CO)C(=O)c2cc(NC(=O)Nc3ccc(C(F)(F)F)cc3)ccc2O[C@H]1CN(C)C(=O)NC1CCCCC1,i,i,126,i,i
CC[C@]12c3[nH]c4cc(CCC(=O)N(C)C)ccc4c3CCN1C(=O)[C@@H](CC(=O)NCCC1=CCCCC1)C[C@@H]2C(=O)N1CCN(C(=O)c2ccco2)CC1,i,nt,24.9,i,i
C[C@@H]1CCCCO[C@H](CN(C)C(=O)Nc2cccc3ccccc23)[C@@H](C)CN([C@H](C)CO)C(=O)c2cc(NC(=O)Nc3ccc(F)cc3)ccc2O1,i,i,i,i,i
COc1cccc(NC(=S)NN2CCN(C)CC2)c1,nt,nt,nt,i,nt
COc1ccc(S(=O)(=O)Nc2ccc3c(c2)C(=O)N([C@H](C)CO)C[C@H](C)[C@@H](CN(C)Cc2ccc(C(F)(F)F)cc2)OCCCC[C@@H](C)O3)cc1,i,i,i,i,i
C[C@@H]1CN([C@@H](C)CO)C(=O)c2cc(NS(C)(=O)=O)ccc2O[C@H]1CN(C)C(=O)Nc1ccccc1,i,i,i,i,i
O=C1CC(c2ccccc2)Sc2ccccc2N1 (stereo not drawn),nt,nt,nt,i,nt
COc1ccc(C(=O)CC(C(=O)O)c2ccc3c(c2)OCO3)cc1OC (stereo not drawn),i,i,i,i,i
COc1cccc(NC(=O)N(C)C[C@@H]2OCc3cn(nn3)CCCC(=O)N([C@H](C)CO)C[C@H]2C)c1,23!,i,38!,i,i
CCN(CC)C(=O)[C@H]1CC(CC(=O)NC/C=C(\C)CCC=C(C)C)C(=O)N2CCc3c([nH]c4ccc(OC)cc34)[C@]12C (stereo partly drawn),i,i,40.4,i,i
